MIC data for five compounds are collected here from ChEMBL document CHEMBL4219167, “Disulfiram-based disulfides as narrow-spectrum antibacterial agents” (Bioorg Med Chem Lett, 2018).

Values after ≈ are worked out from the molar mass of the structure shown. A value given as a limit tells only on which side of the number the result lay.

One assay relates to Streptococcus pneumoniae. As to the kind of experiment: Antibacterial activity against Streptococcus pneumoniae TCH8431 after 20 hrs by broth microdilution assay. The format is functional. The settings on record: TCH8431, 20 h. A general note: In broth dilution the organism is exposed to a series of concentrations in liquid medium.
The test system of assay [1] is Staphylococcus aureus. The experiment in a line: Antibacterial activity against vancomycin-intermediate resistant Staphylococcus aureus AR-217 after 20 hrs by broth microdilution assay. The format is functional. The settings on record: AR-217, 20 h.
The subject of assay [2] is Staphylococcus aureus. As to the kind of experiment: Antibacterial activity against methicillin-resistant Staphylococcus aureus COL after 20 hrs by broth microdilution assay. The format is functional.
Assay [3] concerns Staphylococcus aureus. The experiment in a line: Antibacterial activity against vancomycin-resistant Staphylococcus aureus HIP14300 after 20 hrs by broth microdilution assay. The format is functional. The settings on record: HIP14300, 20 h.
In a further assay the test system is Streptococcus pyogenes. The experiment in a line: Antibacterial activity against Streptococcus pyogenes H293 after 20 hrs by broth microdilution assay. The format is functional. Particulars: H293, 20 h.
A further assay deals with Enterococcus faecium. The experiment in a line: Antibacterial activity against vancomycin-resistant Enterococcus faecium ATCC 700221 after 20 hrs by broth microdilution assay. Particulars: ATCC 700221, 20 h. The format is functional. The method, boiled down:
(§1)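 Brain heart infusion broth at 37°C; E. faecium under 5% CO2. Cells at 0.5 McFarland are diluted 1:100 and exposed to serial dilutions (DMSO stocks 1 mM or 1 mg/mL; controls in water).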

For another assay, the system named is Streptococcus agalactiae. The experiment in a line: Antibacterial activity against Streptococcus agalactiae SGBS005 after 20 hrs by broth microdilution assay. The format is functional. The settings on record: SGBS005, 20 h.
Assay [4] has as its system Staphylococcus epidermidis. The experiment in a line: Antibacterial activity against vancomycin-intermediate resistant Staphylococcus epidermidis NRS6 after 20 hrs by broth microdilution assay. The format is functional. Particulars: NRS6, 20 h.
For another assay, the system named is Escherichia coli. The experiment in a line: Antibacterial activity against Escherichia coli DC10B after 20 hrs by broth microdilution assay. The format is functional. The method, boiled down: (§2)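 Medium is tryptic soy broth, 37°C. Overnight culture is adjusted to 0.5 McFarland, diluted 1:100 and exposed to serial dilutions (test agents from 1 mM or 1 mg/mL DMSO stocks; control antibiotics in water). Incubation lasts 20 h. MIC is the lowest concentration with no visible growth.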

The test system of the next assay is Acinetobacter baumannii. As to the kind of experiment: Antibacterial activity against Acinetobacter baumannii AB5075 after 20 hrs by broth microdilution assay. The format is functional. Particulars: AB5075, 20 h.
Assay [5] concerns Bacillus anthracis. The experiment in a line: Antibacterial activity against Bacillus anthracis Ames 35 after 20 hrs by broth microdilution assay. The format is functional. Particulars: Ames 35, 20 h.
For a further assay, the system named is Vibrio cholerae. The experiment in a line: Antibacterial activity against Vibrio cholerae TS D4 after 20 hrs by Todd Hewitt broth broth microdilution method. The format is functional. The settings on record: TS D4, 20 h.
Assay [6] relates to Yersinia pestis. The experiment in a line: Antibacterial activity against Yersinia pestis Kim D2 after 20 hrs by broth microdilution assay. The format is functional. The settings on record: Kim D2, 20 h.
The subject of a further assay is Pseudomonas aeruginosa. The experiment in a line: Antibacterial activity against Pseudomonas aeruginosa ATCC 15442 after 20 hrs by broth microdilution assay. The format is functional. Particulars: ATCC 15442, 20 h. The method, boiled down: as §2
The test system of the next assay is Shigella dysenteriae. The experiment in a line: Antibacterial activity against Shigella dysenteriae Newcastle 1934 after 20 hrs by broth microdilution assay. The format is functional. The settings on record: Newcastle 1934, 20 h. The method, boiled down: as §2
Assay [7] deals with Bacillus anthracis. As to the kind of experiment: Antibacterial activity against Bacillus anthracis Sterne 34F2 after 20 hrs by broth microdilution assay. The format is functional. Particulars: Sterne 34F2, 20 h.
In assay [8] the test system is Bacillus anthracis. The experiment in a line: Antibacterial activity against Bacillus anthracis Weybridge after 20 hrs by broth microdilution assay. The format is functional.
The subject of a further assay is Burkholderia cepacia. The experiment in a line: Antibacterial activity against Burkholderia cepacia UCB 717 after 20 hrs by broth microdilution assay. The format is functional. The settings on record: UCB 717, 20 h. The method, boiled down: as §2
Assay [9] relates to Bacillus anthracis. As to the kind of experiment: Antibacterial activity against Bacillus anthracis UM23-1 after 20 hrs by broth microdilution assay. The format is functional. Particulars: UM23-1, 20 h.
The subject of the next assay is Citrobacter freundii. The experiment in a line: Antibacterial activity against Citrobacter freundii 4_7_47CFAA after 20 hrs by broth microdilution assay. The format is functional. The method, boiled down: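 Brucella broth, 37°C, 5% CO2. Inoculum is 0.5 McFarland diluted 1:100, with serial drug dilutions from DMSO stocks (1 mM or 1 mg/mL) and control antibiotics in water.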

The subject of the next assay is Listeria monocytogenes. The experiment in a line: Antibacterial activity against Listeria monocytogenes Gibson after 20 hrs by broth microdilution assay. The format is functional. The method, boiled down:
as §1

A further assay deals with Brucella neotomae. As to the kind of experiment: Antibacterial activity against Brucella neotomae 5K33 after 20 hrs by broth microdilution assay. The settings on record: 5K33, 20 h. The format is functional.
For the next assay, the system named is Bacillus cereus. As to the kind of experiment: Antibacterial activity against Bacillus cereus Gibson 971 after 20 hrs by broth microdilution assay. The format is functional. The settings on record: Gibson 971, 20 h.
The next assay concerns Micrococcus luteus. As to the kind of experiment: Antibacterial activity against Micrococcus luteus SK58 after 20 hrs by broth microdilution assay. The format is functional. The settings on record: SK58, 20 h.
For assay [10], the system named is Yersinia pseudotuberculosis. The experiment in a line: Antibacterial activity against Yersinia pseudotuberculosis P61 after 20 hrs by broth microdilution assay. The format is functional. The settings on record: P61, 20 h. The method, boiled down: (§3)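 Yersinia cultured in tryptic soy broth at 28°C. A 0.5 McFarland suspension diluted 1:100 receives serial dilutions of agents from 1 mM or 1 mg/mL DMSO stocks; control antibiotics are in water.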

Another assay has as its system Burkholderia multivorans. As to the kind of experiment: Antibacterial activity against Burkholderia multivorans CF2 after 20 hrs by broth microdilution assay. The format is functional. The settings on record: CF2, 20 h. The method, boiled down: as §2
Another assay concerns Yersinia enterocolitica. The experiment in a line: Antibacterial activity against Yersinia enterocolitica WA-314 after 20 hrs by broth microdilution assay. The format is functional. Particulars: WA-314, 20 h. The method, boiled down:
as §3

The next assay deals with Klebsiella pneumoniae. The experiment in a line: Antibacterial activity against Klebsiella pneumoniae 700603 after 20 hrs by broth microdilution assay. The format is functional. Particulars: Klebsiella pneumoniae, 700603, 20 h. The method, boiled down: as §2
For a further assay, the system named is Salmonella typhi. The experiment in a line: Antibacterial activity against Salmonella typhi Ty2 after 20 hrs by Todd Hewitt broth broth microdilution method. The settings on record: Salmonella enterica. The format is functional, Salmonella enterica subsp. enterica serovar Typhi str. Ty2.
Another assay concerns Corynebacterium striatum. The experiment in a line: Antibacterial activity against Corynebacterium striatum FS-1 after 20 hrs by broth microdilution assay. The format is functional. Particulars: FS-1, 20 h.
In a further assay the test system is Proteus mirabilis. The experiment in a line: Antibacterial activity against Proteus mirabilis HM-752 after 20 hrs by broth microdilution assay. The format is functional. Particulars: HM-752, 20 h. The method, boiled down: as §2
In another assay the test system is Francisella tularensis. As to the kind of experiment: Antibacterial activity against Francisella tularensis Utah 112 after 20 hrs by broth microdilution assay. The format is functional. Particulars: Utah 112, 20 h.
Assay [11] deals with Yersinia pestis. As to the kind of experiment: Antibacterial activity against Yersinia pestis Kuma D7 after 20 hrs by broth microdilution assay. The format is functional. Particulars: Kuma D7, 20 h.
A further assay relates to Rhodococcus erythropolis. As to the kind of experiment: Antibacterial activity against Rhodococcus erythropolis SK121 after 20 hrs by broth microdilution assay. The format is functional. The settings on record: SK121, 20 h. The method, boiled down:
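R. erythropolis grown in brain heart infusion broth at 30°C. A 0.5 McFarland suspension diluted 1:100 is treated with serial dilutions from 1 mM or 1 mg/mL DMSO stocks; control antibiotics are in water.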

As for `CCSSC(=S)N(CC)CC`, the MIC in the assay on Streptococcus pneumoniae is more than 32 µM; against Staphylococcus aureus [1], 8 µM (≈ 1.68 µg/mL); in the assay on Staphylococcus aureus [2] it was 16 µM (≈ 3.35 µg/mL); in the assay with Staphylococcus aureus [3], 16 µM (≈ 3.35 µg/mL); with Streptococcus pyogenes it was 32 µM (≈ 6.7 µg/mL); against Enterococcus faecium it was more than 32 µM. The MIC was more than 32 µM in the assay with Streptococcus agalactiae and 32 µM (≈ 6.7 µg/mL) in assay [4].

`CCN(CC)C(=S)SSc1ccccc1`: the MIC was more than 32 µM against Streptococcus pneumoniae; 16 µM (≈ 4.12 µg/mL) in the assay with Staphylococcus aureus [1]; 32 µM (≈ 8.24 µg/mL) against Staphylococcus aureus [2]; 16 µM (≈ 4.12 µg/mL) in the assay with Staphylococcus aureus [3]; more than 32 µM against Streptococcus pyogenes; more than 32 µM with Enterococcus faecium. For the same compound, the MIC was more than 32 µM with Streptococcus agalactiae and 16 µM (≈ 4.12 µg/mL) in assay [4].

Take `CCN(CC)C(=S)SSCC(C)C`: the MIC in the assay with Streptococcus pneumoniae is more than 32 µM; with Staphylococcus aureus [1], more than 32 µM; against Staphylococcus aureus [2] it was more than 32 µM; with Staphylococcus aureus [3] it was more than 32 µM; in the assay with Streptococcus pyogenes, 32 µM (≈ 7.6 µg/mL); in the assay on Enterococcus faecium, more than 32 µM. For the same compound, the MIC (with Streptococcus agalactiae; in assay [4]) was more than 32 µM in each case.

As to `CCCCCSSC(=S)N(CC)CC`, the MIC was more than 32 µM against Streptococcus pneumoniae; 8 µM (≈ 2.01 µg/mL) in the assay with Staphylococcus aureus [1]; more than 32 µM in the assay on Escherichia coli; more than 32 µM with Acinetobacter baumannii; 16 µM (≈ 4.02 µg/mL) in the assay with Staphylococcus aureus [2]; 4 µM (≈ 1.01 µg/mL) against Bacillus anthracis [5]. The MIC is more than 32 µM in the assay on Vibrio cholerae; 32 µM (≈ 8.05 µg/mL) with Yersinia pestis [6]; more than 32 µM in the assay with Pseudomonas aeruginosa; more than 32 µM in the assay on Shigella dysenteriae; 4 µM (≈ 1.01 µg/mL) in the assay on Bacillus anthracis [7]; 8 µM (≈ 2.01 µg/mL) against Bacillus anthracis [8]. Also, the MIC in the assay with Staphylococcus aureus [3] is 16 µM (≈ 4.02 µg/mL); against Burkholderia cepacia it was more than 32 µM; with Bacillus anthracis [9] it was 4 µM (≈ 1.01 µg/mL); with Streptococcus pyogenes, more than 32 µM; in the assay on Citrobacter freundii, more than 32 µM; against Enterococcus faecium, more than 32 µM. Moreover, the MIC against Listeria monocytogenes was 8 µM (≈ 2.01 µg/mL); against Brucella neotomae, 32 µM (≈ 8.05 µg/mL); with Bacillus cereus it was 1 µM (≈ 0.251 µg/mL); in the assay with Streptococcus agalactiae, more than 32 µM; against Micrococcus luteus it was 16 µM (≈ 4.02 µg/mL); in assay [10], more than 32 µM. For the same compound, the MIC in the assay with Burkholderia multivorans was more than 32 µM; with Yersinia enterocolitica, more than 32 µM; with Klebsiella pneumoniae, more than 32 µM; against Salmonella typhi it was more than 32 µM; against Corynebacterium striatum, 32 µM (≈ 8.05 µg/mL); against Proteus mirabilis, more than 32 µM. The MIC in assay [4] is 8 µM (≈ 2.01 µg/mL); against Francisella tularensis, 32 µM (≈ 8.05 µg/mL); against Yersinia pestis [11], 32 µM (≈ 8.05 µg/mL); in the assay with Rhodococcus erythropolis it was 16 µM (≈ 4.02 µg/mL).

Take `CCN(CC)C(=S)SSC1CCCC1`: the MIC was more than 32 µM against Streptococcus pneumoniae; 16 µM (≈ 3.99 µg/mL) against Staphylococcus aureus [1]; 32 µM (≈ 7.98 µg/mL) in the assay on Staphylococcus aureus [2]; 32 µM (≈ 7.98 µg/mL) in the assay with Staphylococcus aureus [3]; 32 µM (≈ 7.98 µg/mL) with Streptococcus pyogenes; more than 32 µM with Enterococcus faecium. Besides, the minimum inhibitory concentration (MIC) was more than 32 µM in the assay with Streptococcus agalactiae and 32 µM (≈ 7.98 µg/mL) in assay [4].

Usually MIC stands for the least concentration at which growth counts as inhibited. A lower MIC goes with a more susceptible organism.
